# Shown are actives, neighbours in structure and some others; about 2.7% of the full set was active somewhere.
# E-sel inducer: induces E-selectin expression in human endothelial cells; AID 686992; activation, % at 7.58 µM; hit rate 0.37% among 260,000; HUVEC E-selectin immunofluorescence imaging; normalized: neutral wells 0, TNF-alpha wells 100; P16581;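 active means mean E-selectin-positive cell signal at least 10% of the positive control, reached in at least 60% of replicates, without over 20% cell loss; inconclusive means no rule given, readout overlaps actives, possibly toxicity-flagged; inactive means the rest, including those meeting only one limit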
#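 System: HUVEC, human umbilical vein endothelial cells; quantity: 3,000 cells/well; buffer or medium: EGM-2 medium, gelatin-coated wells; dosing: single-point compound dose; detection: immunofluorescence imaging; evaluation: % PE-positive cells; benchmarks: TNF-alpha, DMSO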
# CFTR F508del cor: correctors of CFTR F508del function in bronchial epithelial cells | CFBE cells, YFP halide quenching; stimulated with forskolin plus potentiator P3; % fluorescence drop versus neutral controls | activity (quench increase), % at 7.58 µM | hit rate 0.36% among 350,000;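 active means mean added fluorescence quench of at least 8% versus neutral control, with both replicates also reaching 8%; inconclusive means only one of the mean or replicate conditions met; inactive means mean below 8% and not both replicates reaching 8%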;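 further: cells transiently co-express mutant CFTR-F508del with the halide-sensitive YFP; corrector assay measuring rescue of mutant channel to the surface after 24 h compound exposure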
# FGF22 binding: binders of recombinant human FGF22 by thermal shift; SYPRO orange fluorescence; percent of sucrose octasulfate shift, DMSO zero; activity (Tm shift, normalised), % at 9.99 µM; hit rate 1.5% among 340,000; AID 651658;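 active means mean Tm shift, scaled 0 neutral to 100 positive control, at about 1.3% or above, every replicate too, limit read from the data; inconclusive means no clear call, values can overlap the other calls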
# Target sequence (Q9HCT0 whole entry, looked up): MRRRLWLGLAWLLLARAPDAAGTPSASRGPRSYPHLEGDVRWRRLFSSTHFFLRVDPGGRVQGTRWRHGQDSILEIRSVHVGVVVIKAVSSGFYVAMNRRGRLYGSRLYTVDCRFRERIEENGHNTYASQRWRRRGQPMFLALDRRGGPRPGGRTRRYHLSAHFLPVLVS
# Env fusion inh: inhibitors of HIV Env-mediated cell fusion; HeLa-JRFL Env/CEM21 cell fusion, luciferase; inhibition, % at 12.3 µM; hit rate 1.1% among 360,000; AID 651610;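 active means mean replicate inhibition score of at least 50 and every replicate individually at or above 50; inconclusive means only one of the two criteria met; inactive means mean below 50 and not all replicates reaching 50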;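 further: 0% = plate neutral controls and 100% = maraviroc near 300 nM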
# S100A4 MyoIIA: blocks human S100A4 binding to myosin IIA peptide | P26447 | S100A4/TAMRA-MyoIIA peptide fluorescence polarization | inhibition, % at 10.7 µM | hit rate 0.14% among 360,000 | AID 652163;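 active means mean inhibition of at least 70% across replicates, with every replicate also reaching that level; inconclusive means mean inhibition reaches 70% but some replicates fall short; inactive means mean inhibition below 70%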
# Target sequence (P26447 whole entry, looked up): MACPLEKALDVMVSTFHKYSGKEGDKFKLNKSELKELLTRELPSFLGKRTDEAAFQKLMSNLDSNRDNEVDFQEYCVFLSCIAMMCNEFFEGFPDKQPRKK
#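 Material: S100A4 monomer protein | Medium: HEPES pH 7.2 with CaCl2, KCl, NaCl, DTT, Triton | Reagent: Labelled myosin peptide probe, 5 nM | Doses: One dose per compound | Times: 5 min incubation before reading | Benchmarks: Neutral control DMSO, positive control TFP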
# The depositor's hits bear a star; ? = inconclusive; nt = not tested or not shown; ! = not active in a repeat; [ ] = another dose, or the depositor's remark.
SMILES,E-sel inducer,CFTR F508del cor,FGF22 binding,Env fusion inh,S100A4 MyoIIA
Cc1cccc(COC[C@H](Cc2ccccc2)N2CCN(C(=O)c3cccc(C)c3)CCC2=O)c1,2,4,0,21,2
O=C(COc1ccc(-n2cnnn2)cc1)Nc1ccc(F)c(F)c1,0,7,0,74*,-1
COC(=O)N(C)C[C@@H]1OCc2ccccc2-c2c(n(C)c3ccccc23)C(=O)N([C@H](C)CO)C[C@@H]1C,0,0,0,66*!,2
Clc1ccc(CN(Cc2ccccc2)C(c2cccs2)c2nnnn2C2CCCC2)cc1 (configuration not stated),nt,nt,nt,94*,nt
CC(C)CC#Cc1cnc2c(c1)C(=O)N([C@@H](C)CO)C[C@H](C)[C@@H](CN(C)Cc1cncnc1)O2,0,-2,0,17[16.7 µM],8
C[C@@H]1CN([C@@H](C)CO)C(=O)c2cc(NS(=O)(=O)c3cn(C)cn3)ccc2O[C@H]1CN(C)C(=O)Nc1ccc(F)cc1,87*,-2,nt,12[16.7 µM],nt
O=C(Nc1nc2ccccc2n1CCN1CCOCC1)c1ccc(Cn2cc([N+](=O)[O-])cn2)o1,0,1,0,nt,-2
CC(C)COCC(O)CC(Cc1ccccc1)C(=O)NN (configuration not stated),nt,0,43*,11,0
CN1c2ccc(-c3ccccc3F)cc2[C@@H]2[C@@H](CCN2S(=O)(=O)c2ccccc2)[C@@H]1CO,-1,0,1,nt,-6
CC1CCC(C(C)C)C(OC(=O)Cn2c(-c3ccc(Cl)cc3)[n+](C)c3ccccc32)C1 (configuration not stated),0,-2,0,68*,-1
COc1ccc2c3c(n(C)c2c1)[C@@H](CO)N(C(=O)Nc1ccc(F)cc1)CC31CCN(C)CC1,0,1,0,nt,82*
FC(F)(F)c1ccccc1NC(=S)NC1CCN(Cc2ccccc2)CC1,nt,-1,44*,-8,-1
O=C(c1ccccc1)N1CC(=O)N2[C@@H](CO)[C@H](c3ccc(C4=CCCC4)cc3)[C@@H]2C1,0,3,nt,nt,4
CCCn1c(N)c(Sc2ccc(C)cc2)c(=O)n(CCC)c1=O,0,-1,43*,-3,-2
CCCCNCCCOc1ccc(C)cc1Br,nt,-1,44*,4,-4
COc1ccc(C(=O)C2CCCN(C(=O)c3cccs3)C2)cc1F (configuration not stated),0,0,43,-1,1
Cc1ccc(CSC(Nc2ccc(F)cc2)=C(C#N)C#N)cc1,0,nt,-1,68*,4
CCc1nc(=O)c(-c2ccccc2)c(C)n1-c1ccccc1,43*,-3,0,-30,14
CCOc1ccccc1CNC(CC)CO (configuration not stated),4,-2,43*,-4,4
COc1ccc(-n2cnc3cc(C(=O)NCCN4CCOCC4)ccc32)cc1,nt,-1,44*,23,-9
COC(=O)[C@]12CCCCC=C1N(Cc1ccc(Cl)cc1Cl)C(=O)[C@H](CC(=O)NCc1cccc(C(F)(F)F)c1)C2,0,0,1.5*,2,-2
CC1(C(=O)NS(=O)(=O)c2cccc(F)c2)CCN1C(=O)Cc1ccc(-c2ccccc2)cc1 (configuration not stated),0,2,0,4,-1
CC(=O)c1c(C)[nH]c(C(=O)OCC(=O)NCc2ccc(Cl)cc2)c1C,0,12*,0,?,0
Cc1noc(C)c1S(=O)(=O)Nc1ccc2c(c1)C(=O)N([C@H](C)CO)C[C@@H](C)[C@H](CN(C)Cc1ccc3c(c1)OCO3)OCCCC[C@H](C)O2,0,3,-1,22[16.7 µM],-37
O=C(CSc1n[nH]c(=O)n1C1CC1)Nc1cc(Cl)ccc1Oc1ccccc1,nt,nt,nt,128*,nt
SMILES,E-sel inducer,CFTR F508del cor,FGF22 binding,Env fusion inh,S100A4 MyoIIA
Cc1ccc(NCC(=O)N/N=C/c2cc(O)ccc2[N+](=O)[O-])cc1,nt,-2,43*,-11,-13
COc1ccc2[nH]c(=O)c(CN(CC3CCCO3)S(=O)(=O)c3ccccc3F)cc2c1 (configuration not stated),nt,-1,1,1,-2
O=C(Nc1ccc(C(F)(F)F)cc1)N[C@H]1C=C[C@@H](CC(=O)N2CCCCC2)O[C@@H]1CO,0,-3,-1,1[16.7 µM],128*
CO[C@H]1CN(C)C(=O)c2ccc(NS(C)(=O)=O)cc2OC[C@H](C)N(C(=O)C2CCOCC2)C[C@H]1C,0,4,0,5[16.7 µM],2
C[C@H]1CCCCO[C@H](CN(C)C(=O)C2CCCCC2)[C@@H](C)CN([C@@H](C)CO)C(=O)c2cc(NC(=O)CCCN(C)C)ccc2O1,2,2,0,0[16.7 µM],nt
C[C@@H]1CN([C@@H](C)CO)C(=O)Cc2cc(NC(=O)CCN3CCOCC3)ccc2O[C@@H]1CN(C)Cc1ccc(-c2ccccc2)cc1,0,2,0,-1[16.7 µM],6
COC(=O)CN1C(C)=Nc2ccc(C)cc2C1c1ccccc1 (configuration not stated),nt,-2,0,17,-4
C[C@H](CO)N1C[C@H](C)[C@@H](CN(C)C(=O)Nc2ccc3c(c2)OCO3)Oc2ccc(NC(=O)c3ccncc3)cc2C1=O,nt,-5,0,nt,-4
CCSC1=NCCN1S(=O)(=O)c1ccccc1,nt,0,44*,-2,0
CCCN1C[C@@H](C)[C@@H](OC)CN(C)C(=O)c2cc(NS(C)(=O)=O)ccc2OC[C@@H]1C,0,4,nt,-6[16.7 µM],nt
CN(C)CC(=O)N[C@@H]1C[C@@H]2O[C@H](CO)CC[C@@H]2O[C@@H]1CCc1ccc(C2=CCCCC2)cc1,nt,1,nt,nt,-4
CN(C)CC(=O)N[C@@H]1C=C[C@@H](CC(=O)O)O[C@@H]1CO,0,-2,nt,nt,-3
O=C(N[C@H]1CC[C@H](CCn2cc(C3CC3)nn2)O[C@H]1CO)c1cccnc1,0,3,0,1[16.7 µM],-2
O=C(Nc1cc(F)ccc1F)N[C@H]1CC[C@@H](CCn2cc(C3CCCC3)nn2)O[C@H]1CO,0,-1,nt,nt,1
CCC(C)N(CCNC(=O)c1ccc2c(c1)NC(=O)c1ccccc1S2)C1CCCCC1 (configuration not stated),nt,1,0,79*,-6
CN(C)CCCN(C(=O)c1ccco1)c1nc(-c2ccc(Cl)cc2)cs1,0,8.1*,0,0,-2
O=C1c2ccccc2-c2nccnc21,nt,nt,nt,-41,nt
O=C(C[C@@H]1CC[C@H]2[C@@H](COC[C@@H](O)CN2Cc2ccc3c(c2)OCO3)O1)N1CCOCC1,0,-1,0,nt,15
